In data set [1] the target is T1, Prothrombin (Homo sapiens, UniProt P00734). The experiment in a line: Partial allosteric inhibition of human thrombin at 300 uM using spectrozyme TH as substrate pretreated for 10 mins followed by substrate addition by spectrophotometric method relative to control.
In data set [2] the target is T1, Prothrombin. The experiment in a line: Partial allosteric inhibition of human thrombin using spectrozyme TH as substrate pretreated for 10 mins followed by substrate addition by spectrophotometric method. In short, it runs like this: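 Chromogenic substrate hydrolysis by thrombin read spectrophotometrically in 20 mM Tris-HCl pH 7.4 with […], 100 mM NaCl and 0.1% PEG 8000 at 25 °C. Sigmoidal fits gave IC50 and efficacy (ΔY). Errors ±1 S.E.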

The target of data set [3] is T1, Prothrombin. The experiment in a line: Partial allosteric inhibition of human thrombin at 500 uM using spectrozyme TH as substrate pretreated for 10 mins followed by substrate addition by spectrophotometric method relative to control.
Data set [4] concerns CCOC(=O)c1c(C)oc2cc(OCCc3ccccc3)c(OCc3oc4cc(OC)c(OS(=O)(=O)O)cc4c3C(=O)OCC)cc12. The experiment in a line: Non competitive inhibition of human thrombin assessed as substrate Vmax at 1 uM using varying levels of spectrozyme TH as substrate measured after 10 mins by Michaelis-Menten plot analysis (reference value: 51.0 +/- 2.8 mAU/min).
The test system is the same in data set [5]. The experiment in a line: Non competitive inhibition of human thrombin assessed as substrate Vmax at 10 uM using varying levels of spectrozyme TH as substrate measured after 10 mins by Michaelis-Menten plot analysis (reference value: 51.0 +/- 2.8 mAU/min).
Data set [6] shares this test system. The experiment in a line: Non competitive inhibition of human thrombin assessed as substrate Vmax at 40 uM using varying levels of spectrozyme TH as substrate measured after 10 mins by Michaelis-Menten plot analysis (reference value: 51.0 +/- 2.8 mAU/min).
Data set [7] shares this test system. Put plainly: Non competitive inhibition of human thrombin assessed as substrate Km at 1 uM using varying levels of spectrozyme TH as substrate measured after 10 mins by Michaelis-Menten plot analysis (reference value: 9.3 +/- 2.8 uM).
For data set [8] the test system is unchanged. The experiment in a line: Non competitive inhibition of human thrombin assessed as substrate Km at 2 uM using varying levels of spectrozyme TH as substrate measured after 10 mins by Michaelis-Menten plot analysis (reference value: 9.3 +/- 2.8 uM).
Data set [9] shares this test system. Put plainly: Non competitive inhibition of human thrombin assessed as substrate Km at 10 uM using varying levels of spectrozyme TH as substrate measured after 10 mins by Michaelis-Menten plot analysis (reference value: 9.3 +/- 2.8 uM).
For data set [10] the test system is unchanged. The experiment in a line: Non competitive inhibition of human thrombin assessed as substrate Km at 40 uM using varying levels of spectrozyme TH as substrate measured after 10 mins by Michaelis-Menten plot analysis (reference value: 9.3 +/- 2.8 uM).
Data set [11] deals with CCOC(=O)c1c(C)oc2cc(OCc3ccccc3)c(OCc3oc4cc(OCC5CCCCC5)c(OS(=O)(=O)O)cc4c3C(=O)OCC)cc12. The experiment in a line: Mixed-type inhibition of human thrombin assessed as substrate Vmax at 1 uM using varying levels of spectrozyme TH as substrate measured after 10 mins by Michaelis-Menten plot analysis (reference value: 48.2 +/- 2.8 mAU/min).
Data set [12] has the same test system. Put plainly: Mixed-type inhibition of human thrombin assessed as substrate Vmax at 2 uM using varying levels of spectrozyme TH as substrate measured after 10 mins by Michaelis-Menten plot analysis (reference value: 48.2 +/- 2.8 mAU/min).
The test system is the same in data set [13]. Put plainly: Mixed-type inhibition of human thrombin assessed as substrate Vmax at 10 uM using varying levels of spectrozyme TH as substrate measured after 10 mins by Michaelis-Menten plot analysis (reference value: 48.2 +/- 2.8 mAU/min).
For data set [14] the test system is unchanged. The experiment in a line: Mixed-type inhibition of human thrombin assessed as substrate Vmax at 40 uM using varying levels of spectrozyme TH as substrate measured after 10 mins by Michaelis-Menten plot analysis (reference value: 48.2 +/- 2.8 mAU/min).
The test system is the same in data set [15]. The experiment in a line: Mixed-type inhibition of human thrombin assessed as substrate Km at 1 uM using varying levels of spectrozyme TH as substrate measured after 10 mins by Michaelis-Menten plot analysis (reference value: 8.6 +/- 2.8 uM).
Data set [16] has the same test system. Put plainly: Mixed-type inhibition of human thrombin assessed as substrate Km at 2 uM using varying levels of spectrozyme TH as substrate measured after 10 mins by Michaelis-Menten plot analysis (reference value: 8.6 +/- 2.8 uM).
Data set [17] shares this test system. Put plainly: Mixed-type inhibition of human thrombin assessed as substrate Km at 10 uM using varying levels of spectrozyme TH as substrate measured after 10 mins by Michaelis-Menten plot analysis (reference value: 8.6 +/- 2.8 uM).
The test system is the same in data set [18]. The experiment in a line: Mixed-type inhibition of human thrombin assessed as substrate Km at 40 uM using varying levels of spectrozyme TH as substrate measured after 10 mins by Michaelis-Menten plot analysis (reference value: 8.6 +/- 2.8 uM).

The source made the active and inactive calls. The calls are words filed in the database; no cut-off is given here.

For orientation: inhibition means the relative decrease from the control value, in per cent. By IC50 is commonly meant the point on the concentration scale where inhibition reaches its midpoint. `CCOC(=O)c1c(COc2cc3c(C(=O)OCCc4ccccc4)c(C)oc3cc2OC)oc2cc(OC)c(OS(=O)(=O)O)cc12`: on Prothrombin [1], the inhibition is greater than 50%. Besides, at Prothrombin [2], the Efficacy was found to be 58% and the IC50 was found to be 3.2 µM.

On to `CCOC(=O)c1c(C)oc2cc(OC)c(OCc3oc4cc(OCC5CCCCC5)c(OS(=O)(=O)O)cc4c3C(=O)OCC)cc12`, for which the inhibition at Prothrombin [1] was greater than 50%. Further, on Prothrombin [2], the Efficacy came out at 77% and the half-inhibitory concentration (IC50) amounted to 3.8 µM.

Consider `CCOC(=O)c1c(C)oc2cc(Oc3cccc(OS(=O)(=O)O)c3)c(OCc3oc4cc(OC)c(OS(=O)(=O)O)cc4c3C(=O)OCC)cc12`, for which, on Prothrombin [1], the inhibition entry was “inactive”. In addition, the IC50 at Prothrombin [2] is greater than 300 µM.

Regarding `CCOC(=O)c1c(C)oc2cc(OCc3cccc(OC(C)C)c3)c(OS(=O)(=O)O)cc12`, the inhibition at Prothrombin [3] was greater than 50%. On Prothrombin [2], the 50% inhibitory concentration (IC50) was greater than 500 µM.

Regarding `CCOC(=O)c1c(C)oc2cc(OCc3cccc(OC(C)C)c3)c(OCc3oc4cc(OC)c(OS(=O)(=O)O)cc4c3C(=O)OCC)cc12`, at Prothrombin [1], the inhibition was greater than 50%. Besides, on Prothrombin [2], the Efficacy turned out to be 57% and the IC50 is 2.6 µM.

For `COC(=O)c1c(C)oc2cc(OCc3cccc(OS(=O)(=O)O)c3)c(OCc3cccc(S(=O)(=O)O)c3)cc12`, on Prothrombin [3], the inhibition was greater than 50%. Moreover, on Prothrombin [2], the half-maximal inhibitory concentration (IC50) is greater than 500 µM.

As for `CCCOC(=O)c1c(COc2cc3c(C(=O)OCc4ccccc4)c(C)oc3cc2OC)oc2cc(OC)c(OS(=O)(=O)O)cc12`, the inhibition on Prothrombin [1] is greater than 50%. Further, on Prothrombin [2], the Efficacy is 68% and the IC50 amounted to 4.9 µM.

In the case of `CCOC(=O)c1c(C)oc2cc(OCc3ccccc3)c(OS(=O)(=O)O)cc12`, on Prothrombin [3], the inhibition is greater than 50%. Also, on Prothrombin [2], the Efficacy is 72% and the IC50 turned out to be 134 µM.

Turning to `CCOC(=O)c1c(C)oc2cc(OCc3cccc(OS(=O)(=O)O)c3)c(OS(=O)(=O)O)cc12`, the inhibition at Prothrombin [3] was greater than 50%. The half-maximal inhibitory concentration (IC50) at Prothrombin [2] is greater than 500 µM.

For `CCOC(=O)c1c(C)oc2cc(OCc3ccccc3)c(OCc3cccc(S(=O)(=O)O)c3)cc12`, the inhibition on Prothrombin [3] is greater than 50%. Also, at Prothrombin [2], the half-inhibitory concentration (IC50) is greater than 500 µM.

Regarding `CCOC(=O)c1c(C)oc2cc(OS(=O)(=O)O)c(OCc3oc4cc(OC)c(OS(=O)(=O)O)cc4c3C(=O)OCC)cc12`, the inhibition entry at Prothrombin [1] was “inactive”. Also, the IC50 on Prothrombin [2] was greater than 300 µM.

Regarding `COc1cc2oc(C)c(C(=O)OCc3ccccc3)c2cc1OS(=O)(=O)O`, the inhibition on Prothrombin [3] was greater than 50%. Further, at Prothrombin [2], the Efficacy came to 95% and the IC50 stood at 168 µM.

With `CCOC(=O)c1c(C)oc2cc(OCc3ccc(OC(C)C)cc3)c(OCc3oc4cc(OC)c(OS(=O)(=O)O)cc4c3C(=O)OCC)cc12`, the inhibition at Prothrombin [1] is greater than 50%. On Prothrombin [2], the Efficacy was 74% and the concentration for half-maximal inhibition (IC50) turned out to be 2.3 µM.

As to `CCOC(=O)c1c(C)oc2cc(OC)c(OCc3cccc(S(=O)(=O)O)c3)cc12`, the inhibition at Prothrombin [3] was greater than 50%. Also, on Prothrombin [2], the Efficacy was 101% and the IC50 was 134 µM.

In the case of `CCOC(=O)c1c(C)oc2cc(OCc3cccc(OCOC)c3)c(OS(=O)(=O)O)cc12`, the inhibition at Prothrombin [3] was greater than 50%. Further, at Prothrombin [2], the Efficacy is 75.9% and the IC50 came to 229 µM.

The Km is the substrate concentration at which the rate is half of its maximum. As to “Prothrombin (Homo sapiens) (from UniProt P00734)”, the Vmax in [4] turned out to be 44.1 mAU/min; in data set [5], 30.9 mAU/min; in [6], 23.7 mAU/min; in data set [11] it was 43.8 mAU/min; in data set [12] it was 38.7 mAU/min; in [13], 32.5 mAU/min. For the same compound, the Vmax in data set [14] worked out at 26.5 mAU/min. For the same compound, the Km in data set [7] worked out at 8.3 µM; in data set [8], 9.2 µM; in data set [9] it was 7.4 µM; in [10] it was 6.8 µM; in data set [15], 8.8 µM; in [16], 10.7 µM. Further, the Km in data set [17] turned out to be 29.7 µM; in data set [18] it was 61 µM.

On to `CCOC(=O)c1c(C)oc2cc(OCC3CCCCC3)c(OCc3oc4cc(OCC5CCCCC5)c(OS(=O)(=O)O)cc4c3C(=O)OCC)cc12`, for which the inhibition on Prothrombin [1] was greater than 50%. For the same compound, at Prothrombin [2], the Efficacy was found to be 93% and the 50% inhibitory concentration (IC50) was 8.7 µM.

On to `Cc1oc2cc(OCc3ccccc3)c(OS(=O)(=O)O)cc2c1C(=O)O`, for which the inhibition at Prothrombin [3] was greater than 50%. The half-maximal inhibitory concentration (IC50) at Prothrombin [2] is greater than 500 µM.

`CCOC(=O)c1c(C)oc2cc(OCc3ccccc3)c(OCc3oc4cc(OC)c(OS(=O)(=O)O)cc4c3C(=O)OCCOS(=O)(=O)O)cc12`: the inhibition on Prothrombin [1] was greater than 50%. In addition, on Prothrombin [2], the Efficacy came to 74% and the IC50 came out at 14 µM.

`CCOC(=O)c1c(C)oc2cc(OCc3cccc(OCOC)c3)c(OCc3oc4cc(OC)c(OS(=O)(=O)O)cc4c3C(=O)OCC)cc12`: the inhibition at Prothrombin [1] is greater than 50%. Moreover, on Prothrombin [2], the Efficacy was determined as 59% and the concentration for half-maximal inhibition (IC50) came to 4 µM.

`CCOC(=O)c1c(C)oc2cc(OCC3CCCCC3)c(OCc3oc4cc(OC)c(OS(=O)(=O)O)cc4c3C(=O)OCC)cc12`: the inhibition at Prothrombin [1] is greater than 50%. On Prothrombin [2], the Efficacy is 63% and the IC50 came out at 2.6 µM.

Turning to `CCOC(=O)c1c(C)oc2cc(OCC3CCCCC3)c(OS(=O)(=O)O)cc12`, at Prothrombin [3], the inhibition is greater than 50%. The half-inhibitory concentration (IC50) at Prothrombin [2] was greater than 500 µM.

For the compound `CCOC(=O)c1c(C)oc2cc(OCc3ccccc3)c(OCc3oc4cc(OC)c(OS(=O)(=O)O)cc4c3C(=O)OCC)cc12`, the inhibition on Prothrombin [1] was greater than 50%. For the same compound, at Prothrombin [2], the Efficacy turned out to be 57% and the IC50 stood at 2 µM.

Regarding `CCOC(=O)c1c(COc2cc3c(C(=O)OCc4ccc(OCOC)cc4)c(C)oc3cc2OC)oc2cc(OC)c(OS(=O)(=O)O)cc12`, at Prothrombin [1], the inhibition was greater than 50%. Besides, at Prothrombin [2], the Efficacy was found to be 66% and the IC50 was found to be 2.6 µM.

Take `CCOC(=O)c1c(C)oc2cc(OCc3ccc(OCOC)cc3)c(OCc3oc4cc(OC)c(OS(=O)(=O)O)cc4c3C(=O)OCC)cc12`: the inhibition at Prothrombin [1] is greater than 50%. In addition, at Prothrombin [2], the Efficacy amounted to 61% and the half-inhibitory concentration (IC50) worked out at 3.3 µM.

As to `COc1cc2oc(C)c(C(=O)OCCOS(=O)(=O)O)c2cc1OS(=O)(=O)O`, on Prothrombin [3], the inhibition is greater than 50%. For the same compound, the IC50 on Prothrombin [2] was greater than 500 µM.

For `CCOC(=O)c1c(C)oc2cc(OCc3ccc(OC(C)C)cc3)c(OS(=O)(=O)O)cc12`, the inhibition at Prothrombin [3] was greater than 50%. Further, the 50% inhibitory concentration (IC50) at Prothrombin [2] was greater than 500 µM.

The values above are taken from ChEMBL document CHEMBL4184294, “A small group of sulfated benzofurans induces steady-state submaximal inhibition of thrombin” (Bioorg Med Chem Lett, 2018).
